Data on two molecules can be found in paper PMC3055939 (Chemical biology & drug design, 2011).

Each structure is given as a SMILES string.

The conditions of data set [1]: cited from earlier work.
The target of a further data set is purified PSMA (GCP2) (Homo sapiens, UniProt Q04609). Put plainly: IC50 determinations for PSMA inhibition. Type of data set: biochemical. The essentials:
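Purified PSMA (working stock 50 μg/mL) was diluted in 50 mM Tris, pH 7.4, 1% Triton X-100 to give 15–20% substrate conversion without inhibitor. […] Reactions were quenched with 2% TFA in methanol, buffered with K2HPO4, and centrifuged. Product was quantified by HPLC, and IC50 was calculated.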

Sequence of purified PSMA (GCP2) (Q04609 whole entry): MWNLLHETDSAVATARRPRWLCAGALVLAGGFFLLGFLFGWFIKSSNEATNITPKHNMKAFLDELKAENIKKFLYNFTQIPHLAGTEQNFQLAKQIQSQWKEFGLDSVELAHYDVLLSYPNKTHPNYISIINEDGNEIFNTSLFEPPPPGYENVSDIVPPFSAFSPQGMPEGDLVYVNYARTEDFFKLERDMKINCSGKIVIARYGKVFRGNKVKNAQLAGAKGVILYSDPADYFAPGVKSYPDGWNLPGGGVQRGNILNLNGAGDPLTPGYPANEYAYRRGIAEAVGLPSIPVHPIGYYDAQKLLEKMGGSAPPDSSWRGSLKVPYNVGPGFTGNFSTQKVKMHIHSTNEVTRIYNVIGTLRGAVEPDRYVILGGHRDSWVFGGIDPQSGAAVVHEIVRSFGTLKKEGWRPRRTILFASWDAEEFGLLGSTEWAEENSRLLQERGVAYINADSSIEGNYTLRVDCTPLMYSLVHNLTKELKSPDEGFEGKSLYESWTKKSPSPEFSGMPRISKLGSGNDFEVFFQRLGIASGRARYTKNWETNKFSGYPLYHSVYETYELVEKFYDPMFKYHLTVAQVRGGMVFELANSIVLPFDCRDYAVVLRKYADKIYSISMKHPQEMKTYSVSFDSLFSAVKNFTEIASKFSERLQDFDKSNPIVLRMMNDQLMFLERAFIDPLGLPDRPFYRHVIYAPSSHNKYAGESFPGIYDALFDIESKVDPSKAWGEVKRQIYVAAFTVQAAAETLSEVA

`O=C(O)CCC(CP(=O)(O)O)C(=O)O` (centres unmarked) [2-PMPA]: the oral bioavailability result in data set [1] is “poor oral bioavailability”.
As to `C=CS(=O)(=O)NC(CCC(=O)O)C(=O)O` (centres unmarked) [2e, 2-Ethenesulfonylamino-pentanedioic acid], the IC50 (as a rule, the midpoint of a concentration-inhibition curve) against purified PSMA (GCP2) is more than 100 µM.
